Measurements gathered from unrelated publications.
Protocols differ between the studies behind these lines.
Target: Serine/threonine-protein kinase TAO3 (TAOK3, Homo sapiens, UniProt Q9H2K8)
Sequence (Q9H2K8 1-898, as in one of the studies): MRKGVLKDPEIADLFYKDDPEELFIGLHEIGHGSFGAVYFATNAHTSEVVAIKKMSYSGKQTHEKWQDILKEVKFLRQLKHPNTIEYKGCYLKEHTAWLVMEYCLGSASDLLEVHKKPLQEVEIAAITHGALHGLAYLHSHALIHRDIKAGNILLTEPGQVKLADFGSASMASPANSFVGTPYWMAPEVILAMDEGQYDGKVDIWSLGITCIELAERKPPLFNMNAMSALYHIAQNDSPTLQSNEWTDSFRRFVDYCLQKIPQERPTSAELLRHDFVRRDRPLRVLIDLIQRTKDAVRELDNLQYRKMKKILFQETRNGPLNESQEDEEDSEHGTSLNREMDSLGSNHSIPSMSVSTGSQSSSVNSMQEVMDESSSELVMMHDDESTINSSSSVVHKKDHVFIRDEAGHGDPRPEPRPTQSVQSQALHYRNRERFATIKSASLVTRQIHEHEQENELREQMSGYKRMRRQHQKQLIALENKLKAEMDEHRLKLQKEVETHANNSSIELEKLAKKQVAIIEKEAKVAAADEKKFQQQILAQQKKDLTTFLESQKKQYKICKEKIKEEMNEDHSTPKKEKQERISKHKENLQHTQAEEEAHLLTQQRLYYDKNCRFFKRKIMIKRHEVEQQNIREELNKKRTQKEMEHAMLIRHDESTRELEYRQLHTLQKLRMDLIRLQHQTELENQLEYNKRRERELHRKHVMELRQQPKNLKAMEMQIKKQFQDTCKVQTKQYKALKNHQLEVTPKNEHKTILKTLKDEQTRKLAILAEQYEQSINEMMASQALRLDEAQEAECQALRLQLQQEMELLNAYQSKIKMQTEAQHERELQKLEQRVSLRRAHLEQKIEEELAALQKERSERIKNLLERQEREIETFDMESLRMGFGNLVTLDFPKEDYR

Cc1nccc(COC(=O)N2C[C@@H]3[C@@H](CNC(=O)c4ccc5[nH]nnc5c4)[C@@H]3C2)n1  remaining binding (cell-free assay; competition with immobilised ligand; 1 µM): 83%
O=[N+]([O-])c1cccc2[nH]c(CNc3nc(N4CCOCC4)nc4c3ncn4-c3ccsc3)nc12  binding vs control (binding; competition with immobilised ligand; 10 µM): 85%
Cc1nc(C2CCN(C(=O)c3ccc(OC(F)(F)F)cc3N)CC2)c2ncc(N3CCN(C)CC3)cc2n1  remaining binding (cell-free assay; competition with immobilised ligand; 1 µM): 100%
CN1CC(Oc2cnc(C#N)cc2-c2ccn3nc(NC(=O)C4CC4)cc3c2)C1  inhibition (enzyme activity; inhibitor; 1 µM): -4%
O=C1NC(=O)c2cc(Nc3ccc(F)cc3)c(Nc3ccc(F)cc3)cc21  remaining signal (cell-free assay; 0.5 µM): 89.9%
O=C(Nc1ccc(Oc2ccc(F)cc2)cc1)N1CCc2ncccc2[C@H]1c1ccc(F)cc1  remaining binding (cell-free assay; competition with immobilised ligand; 1 µM): 92%
Clc1ccc(Nc2nnc(Cc3ccncc3)c3ccccc23)cc1  remaining signal (cell-free assay; 0.5 µM): 99.9%
CCN(CC)c1ccc(C2=NNC(=O)CC2C)cc1[N+](=O)[O-] (stereo not shown)  remaining activity (enzyme activity; inhibitor; 10 µM): 95%
CC(=O)N1CCC(c2ccc(C(=O)NC3=NCCN3)cc2C(F)(F)F)CC1  remaining binding (cell-free assay; competition with immobilised ligand; 1 µM): 87%
CC(C)(C)c1nc(-c2cccc(NS(=O)(=O)c3c(F)cccc3F)c2F)c(-c2ccnc(N)n2)s1  remaining activity (enzyme activity; inhibitor; radiometric; 1 µM): 91%
COc1cc2c(N3CCN(C(=O)Nc4ccc(OC(C)C)cc4)CC3)ncnc2cc1OCCCN1CCCCC1  remaining signal (cell-free assay; 0.5 µM): 96.8%
Cc1ccc(Nc2nccc(N(C)c3ccc4c(C)n(C)nc4c3)n2)cc1S(N)(=O)=O  inhibition (enzyme activity; inhibitor; 10 µM): 96%
COc1cc(-c2cc(-c3ccc(N4CCNCC4)cc3)cnc2C)cc(OC)c1OC  inhibition (enzyme activity; inhibitor; 1 µM): 3%
COCCOc1nc(-c2ccc(Cl)nc2)nc2c1CN(C(=O)c1ncn3ccccc13)CC2  remaining binding (cell-free assay; competition with immobilised ligand; 0.1 µM): 100%
COc1cc(Nc2c(C#N)cnc3cc(OCCCN4CCN(C)CC4)c(OC)cc23)c(Cl)cc1Cl  remaining signal (cell-free assay; 0.5 µM): 71.3%
CCOCCn1cc(C(=O)Nc2ccc(-n3nc(-c4cccnc4)cc3C(F)(F)F)cn2)ccc1=O  remaining binding (cell-free assay; competition with immobilised ligand; 1 µM): 66%
Cc1cnc(NC2CCOCC2)nc1-n1cnc(C(=O)NC(CN)c2cc(F)cc(Cl)c2)c1 (stereo not shown)  remaining activity (enzyme activity; inhibitor; radiometric; 1 µM): 89%
CCCOc1ccc(OC)c(F)c1C(=O)c1ccc(C(=O)N[C@@H]2CNC[C@H]2NC(=O)c2ccc3[nH]ncc3c2)cc1  remaining activity (enzyme activity; inhibitor; 10 µM): 81%
C#Cc1cccc(Nc2ncnc3cc(OCCOC)c(OCCOC)cc23)c1  remaining signal (cell-free assay; 0.5 µM): 106%
Cc1sc(C(=O)NC2COC2)cc1-n1cc(NC(=O)Nc2c(F)cccc2Cl)cn1  remaining activity (enzyme activity; inhibitor; 10 µM): 98%
CC(C)(O)[C@H]1CC[C@H](Nc2ccc3ncc(-c4cccc(C(F)(F)F)c4)n3n2)CC1  remaining activity (enzyme activity; inhibitor; 1 µM): 75.1%
CCOc1cc(-c2nncn2C)ccc1Nc1ncc2cc(C)nc(NCC(C)(C)C)c2n1  inhibition (cell-free assay; TR-FRET; 1 µM): ≤ 15%
